What all share (format): functional
Assay [1] has as its system Plasma. Put plainly: Anticoagulant activity in human plasma assessed as prothrombin time index at 60 ug/ml relative to control. In outline:
(§1)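 Citrated human donor plasma (2.5% sodium citrate, spun 5400 rpm at 4 °C for 20 min, kept at -70 °C). 90 µl plasma with 10 µl aqueous compound, incubated 10 min at 37 °C. Pre-incubated PT reagent (200 µl) added, clotting time recorded. Normal saline as control. PT index = sample PT/control PT. Mean of five trials.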

The subject of assay [2] is Plasma. Put plainly: Anticoagulant activity in human plasma assessed as activated partial […] time index at 60 ug/ml relative to control. The essentials:
(§2)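 Citrated plasma from healthy human donors (blood into 2.5% sodium citrate, spun 5400 rpm, 4 °C, 20 min, stored -70 °C). Plasma 90 µl plus 10 µl compound in water, 1 min at 37 °C. APTT reagent added, 5 min at 37 °C, then CaCl2 added. Clotting time read on a coagulometer. Saline control, heparin reference. Index = sample APTT/control APTT. Mean of five trials.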

In assay [3] the test system is Plasma. Briefly: Anticoagulant activity in human plasma assessed as activated partial […] time at 60 ug/ml. The essentials:
as §2

The subject of assay [4] is Plasma. Put plainly: Anticoagulant activity in human plasma assessed as prothrombin time index at 30 ug/ml relative to control. In outline:
as §1

Assay [5] has as its system Plasma. Briefly: Anticoagulant activity in human plasma assessed as prothrombin time at 30 ug/ml. The essentials: as §1
Assay [6] concerns Plasma. Put plainly: Anticoagulant activity in human plasma assessed as activated partial […] time at 30 ug/ml. In outline: as §2
Assay [7] deals with Plasma. Put plainly: Anticoagulant activity in human plasma assessed as activated partial […] time index at 30 ug/ml relative to control. In outline: as §2
The subject of assay [8] is Plasma. Put plainly: Anticoagulant activity in human plasma assessed as prothrombin time at 60 ug/ml. In outline: as §1

For the compound `CC1=C(C(=O)NNC(N)=S)C(c2ccco2)C(C(=O)NNC(N)=S)=C(C)N1`, the Ratio with Plasma [1] was determined as 21.22; with Plasma [2], 27.47; with Plasma [4] it was 12.14; with Plasma [7], 19.78. The APTT in the assay on Plasma [3] was more than 1000 s; in the assay on Plasma [6] it was 720.35 s. The PT was 240.42 s in the assay on Plasma [5] and 420.21 s with Plasma [8].
Regarding `CC1=C(C(=O)NNC(N)=S)C(c2ccccc2)C(C(=O)NNC(N)=S)=C(C)N1`, the Ratio was found to be 2.31 in the assay on Plasma [1], 5.01 with Plasma [2], 0 in the assay with Plasma [4] and 2.4 with Plasma [7]. Moreover, the figures for the APTT in the assay with Plasma [3] and with Plasma [6] were 182.4 s and 87.5 s, respectively. The PT with Plasma [8] was found to be 45.8 s.
Consider `CC1=C(C(=O)NNC(N)=S)C(c2ccc(Cl)cc2)C(C(=O)NNC(N)=S)=C(C)N1`, for which the Ratio worked out at 1.24 in the assay on Plasma [1], 5.5 in the assay with Plasma [2], 0 in the assay with Plasma [4] and 2.49 with Plasma [7]. Moreover, the APTT with Plasma [3] worked out at 200.4 s; in the assay with Plasma [6], 90.7 s. Besides, in the assay on Plasma [8], the PT amounted to 33.8 s.
Turning to `CC1=C(C(=O)NNC(N)=S)C(c2ccc(O)cc2)C(C(=O)NNC(N)=S)=C(C)N1`, the Ratio with Plasma [1] worked out at 3.5; in the assay with Plasma [2], 24.25; in the assay on Plasma [4], 2.3; with Plasma [7], 11. For the same compound, the APTT in the assay on Plasma [3] turned out to be 882.7 s; with Plasma [6], 400.8 s. Besides, the PT in the assay on Plasma [5] was 45.6 s; in the assay with Plasma [8], 70.8 s.
Consider `CC1=C(C(=O)NNC(N)=S)C(c2ccc([N+](=O)[O-])cc2)C(C(=O)NNC(N)=S)=C(C)N1`, for which the Ratio in the assay with Plasma [1] is recorded as 2.66; in the assay on Plasma [2], 19.82; in the assay on Plasma [7] it was 8.82. The APTT amounted to 721.8 s with Plasma [3] and 321.2 s in the assay with Plasma [6]. Further, the values for the PT in the assay with Plasma [5] and in the assay with Plasma [8] were 24.7 s and 52.8 s, respectively.
In the case of `COc1ccc(C2C(C(=O)NNC(N)=S)=C(C)NC(C)=C2C(=O)NNC(N)=S)cc1`, the Ratio in the assay on Plasma [1] is on record as 4.71; in the assay with Plasma [2] it was 3.3; with Plasma [4], 2.03; in the assay with Plasma [7], 1.85. Moreover, the values for the APTT in the assay on Plasma [3] and with Plasma [6] were 120.2 s and 64.7 s, respectively. The PT is listed as 45.7 s with Plasma [5] and 93.4 s with Plasma [8].
`CC1=C(C(=O)NNC(N)=S)C(c2ccc(N(C)C)cc2)C(C(=O)NNC(N)=S)=C(C)N1`: the Ratio amounted to 2.43 in the assay on Plasma [1], 13.18 in the assay with Plasma [2], 1.09 in the assay with Plasma [4] and 6.09 with Plasma [7]. Moreover, the APTT in the assay with Plasma [3] turned out to be 480 s; with Plasma [6], 221.8 s. Further, the PT with Plasma [5] is reported as 21.6 s; with Plasma [8], 48.2 s.

The values above are taken from ChEMBL document CHEMBL1667797, “Synthesis and anticoagulant activity of a new series of 1,4-dihydropyridine derivatives” (2011).
